Screening data deposited in PubChem BioAssay by Broad Institute.
CAL PDZ FP-1 = untagged CAL PDZ binding inhibitors, primary screen, biochemical, fluorescence polarization, HTS | actives 0.92% (n = 300,000) | inhibition, % at 24.9 µM | Golgi-associated PDZ and coiled-coil motif-containing protein (Homo sapiens), Q9HD26 | purified CAL PDZ, TMR-peptide fluorescence polarization, 1 h;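 active = mean inhibition of at least 30% with at least half of replicates also reaching 30%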;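 also: 0% = DMSO neutral control and 100% = excess unlabeled competitor peptide PRC23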
miR122 inh = miR-122 Renilla sensor signal increase in Huh7, primary screen, miR-122 inhibitor project, cell-based, single point, plate reader; AID 602342, 2012; actives 0.3% (n = 340,000); activation (reporter increase), % at 12.5 µM; Huh7 miR-122 Renilla luciferase sensor, 48 h; neutral wells = 0, positive control = 100;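 active = mean replicate activation score at least 90 and every replicate individually at or above 90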;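 also: higher luciferase means less miR-122 activity so hits act as miR-122 inhibitors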
PvdQ inh = P. aeruginosa PvdQ acylase inhibitors, primary screen, biochemical, fluorescence, plate reader and imaging, single point; inhibition, % at 10 µM; AID 488965, 2010; actives 0.063% (n = 340,000); purified PvdQ acylase; PvdQ acylase [Pseudomonas aeruginosa LESB58]; in the data active = inhibition above about 30%, passing the limit was not always enough;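 also: 0% = vehicle neutral wells and 100% = reference inhibitor wells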
CAL PDZ FP-2 = CAL PDZ peptide-binding inhibitors, primary screen, biochemical, fluorescence polarization, Cer-tagged CAL PDZ, HTS; AID 504414, 2011; Golgi-associated PDZ and coiled-coil motif-containing protein (Homo sapiens), Q9HD26; actives 0.02% (n = 330,000); purified CAL PDZ, TMR-peptide fluorescence polarization, 1 h; inhibition, % at 20 µM;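 active = highest replicate inhibition of at least 40%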;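 also: plate controls were DMSO neutral control wells for no effect and unlabeled competitor peptide control wells for full effect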
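Control set: unlabelled peptide and DMSO controls / Material: purified CerCALP PDZ construct / Timing: 1 h incubation at room temperature before polarization reading / Doses: 20 µM, one dose / Detection: fluorescence polarization (mP)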
An asterisk follows results filed as active; [ ] = another dose, or the depositor's remark. Compounds with a hit are over-represented: about 0.95% of the library has one in this group of screens.

Screening C=CCn1c(SCC(=O)NC2CCCCC2)nnc1-c1ccccn1 returned CAL PDZ FP-1 122*, miR122 inh 1, PvdQ inh -13 and CAL PDZ FP-2 0.
For COc1ccccc1CNc1ccc2nnc(CCNC(=O)c3ccc(C)cc3)n2n1 the results were CAL PDZ FP-1 -5, PvdQ inh -14 and CAL PDZ FP-2 -2.
Screening Fc1ccc(Cn2nnc3ccccc32)cc1 returned CAL PDZ FP-1 123*, miR122 inh -8 and PvdQ inh -16.
`COc1ccc(N[C@@H]2CCN3C(=O)c4ccccc4[C@@H]3C[C@H]2O)cc1` gave CAL PDZ FP-1 11, PvdQ inh -4 and CAL PDZ FP-2 1.
Screening CCCCN(CC)CCNC(=O)Cn1cnc2sc(C)c(S(=O)(=O)N3CCC(C)CC3)c2c1=O returned CAL PDZ FP-1 44*, miR122 inh 1, PvdQ inh -3 and CAL PDZ FP-2 0.
For COc1ccc(S(=O)(=O)N(C)C[C@H]2Oc3ccc(NC(=O)Nc4ccc(C(F)(F)F)cc4)cc3C(=O)N([C@@H](C)CO)C[C@H]2C)cc1 the results were miR122 inh 111*[16.7 µM].
Screening COc1ccc(/C=N/NC(=O)c2cccc(O)c2)cc1Cn1nc(C)c([N+](=O)[O-])c1C returned CAL PDZ FP-1 53*, PvdQ inh -10 and CAL PDZ FP-2 -2.
`CC(=O)N1CCc2cc(S(=O)(=O)CCC(=O)NCCc3ccc(C)cc3)ccc21` gave CAL PDZ FP-1 -6, miR122 inh 0, PvdQ inh -7 and CAL PDZ FP-2 0.
Screening COCCNS(=O)(=O)c1ccc2c3c(cccc13)C(=O)N2C returned CAL PDZ FP-1 4, miR122 inh 33, PvdQ inh -10 and CAL PDZ FP-2 -1.
Screening COCCN(C(=O)c1ccco1)c1nnc(-c2ccc(OC)c(OC)c2)s1 returned CAL PDZ FP-1 2, miR122 inh 2 and PvdQ inh 5.
`Cc1cc(C(F)F)n2ncc(C(=O)NCc3ccc(F)cc3)c2n1` gave CAL PDZ FP-1 0, miR122 inh 2, PvdQ inh -2 and CAL PDZ FP-2 -1.
For COCC(=O)Oc1c(S(=O)(=O)c2ccc(C)cc2)c(C)nn1-c1ccccc1 the results were CAL PDZ FP-1 -3, miR122 inh 5 and PvdQ inh 34*.
For CCC(=O)c1ccc(OCC(O)Cn2nnc3ccccc32)cc1 (stereo not given) the results were CAL PDZ FP-1 0, PvdQ inh 9 and CAL PDZ FP-2 0.
`COc1ccc(-n2cnc3cc(NCc4ccccn4)ccc32)cc1` gave miR122 inh 5, PvdQ inh 0 and CAL PDZ FP-2 -1.
`COc1ccc(C(=O)/C=C/c2ccc(N(C)C)cc2)c(OC)c1` gave miR122 inh 212*, PvdQ inh 11 and CAL PDZ FP-2 1.
For Cc1csc(SCC(=O)NC2CCS(=O)(=O)C2)n1 (stereo not given) the results were CAL PDZ FP-1 4, miR122 inh -1, PvdQ inh 8 and CAL PDZ FP-2 0.
CCN(CC)CCOC(=O)c1ccc(NC(=O)CSc2nnc(-c3cccs3)n2CC)cc1 was read as CAL PDZ FP-1 61*, miR122 inh -17, PvdQ inh -12 and CAL PDZ FP-2 -1.
Cc1cc(N2CCOCC2)cc(C)[n+]1[O-] was read as CAL PDZ FP-1 0, miR122 inh -15, PvdQ inh 0 and CAL PDZ FP-2 0.
O=C(Nc1ccccc1C(=O)N1CCN(c2ccccc2)CC1)c1ccco1 was read as CAL PDZ FP-1 47*, miR122 inh 1, PvdQ inh -10 and CAL PDZ FP-2 0.
COC(=O)c1cc2cc(Cl)ccc2nc1SC was read as CAL PDZ FP-1 -4, PvdQ inh -6 and CAL PDZ FP-2 -1.
For O=C(NC(NC(=O)c1ccccc1)c1cccc([N+](=O)[O-])c1)c1ccccc1 the results were CAL PDZ FP-1 -1, miR122 inh 2, PvdQ inh -9 and CAL PDZ FP-2 -2.
`Oc1cccc2ccc(/C=C/c3ccccc3Br)nc12` gave CAL PDZ FP-1 59*, miR122 inh 4, PvdQ inh -9 and CAL PDZ FP-2 1.
For O=C(O)CCC(=O)/C=C/c1ccccc1 the results were CAL PDZ FP-1 -3, miR122 inh -3, PvdQ inh -7 and CAL PDZ FP-2 0.
`c1ccc2nc(N3CCCC3)c(N3CCCCC3)nc2c1` gave CAL PDZ FP-1 -2, miR122 inh -8, PvdQ inh -8 and CAL PDZ FP-2 5.
For O=C(CSc1nnc(-c2ccc(Cl)cc2Cl)n1C1CCCCC1)N1CCCC1 the results were CAL PDZ FP-1 53*, miR122 inh 2, PvdQ inh -3 and CAL PDZ FP-2 -1.
COc1cc(C(C[N+](=O)[O-])c2c(C)[nH]c3ccccc23)cc(OC)c1OC (stereo not given) was read as CAL PDZ FP-1 -3, miR122 inh -1, PvdQ inh -6 and CAL PDZ FP-2 0.
Screening Cn1c(=S)[nH]c2scc(-c3cccs3)c2c1=O returned CAL PDZ FP-1 66*, PvdQ inh -11 and CAL PDZ FP-2 -1.
COc1ccc(CN2CCCC(C(=O)c3cccc(OC(C)C)c3)C2)cc1Cn1cccn1 (stereo not given) was read as CAL PDZ FP-1 4, miR122 inh 1, PvdQ inh 33* and CAL PDZ FP-2 0.
`CCCc1nn(C)c(C(=O)Nc2cccc3ccccc23)c1Cl` gave CAL PDZ FP-1 -2, PvdQ inh -10 and CAL PDZ FP-2 -2.
`Cc1ccc(S(=O)(=O)NC(CC(C)C)C(=O)N2CC(C)OC(C)C2)cc1` (stereo not given) gave CAL PDZ FP-1 75*, miR122 inh -3, PvdQ inh -1 and CAL PDZ FP-2 0.
Screening COc1ccc(NC2CCCN(C(=O)CCc3ccccc3F)C2)cc1 (stereo not given) returned CAL PDZ FP-1 78*, miR122 inh 3, PvdQ inh -12 and CAL PDZ FP-2 0.
Screening S=C1NC[C@H](Cc2ccccc2)N1CC1CCN(CCCCc2ccccc2)CC1 returned CAL PDZ FP-1 -6, miR122 inh -2, PvdQ inh -26 and CAL PDZ FP-2 -2.
For COc1ccc(NC(=O)CN(C)C(=O)c2cn(-c3ccccc3)nc2-c2cccs2)cc1 the results were CAL PDZ FP-1 -2, miR122 inh 0, PvdQ inh 4 and CAL PDZ FP-2 -3.
`CCCNC(=O)C1CCC(CNS(=O)(=O)c2ccc3c(c2)CC(C)N3C(C)=O)CC1` (stereo not given) gave CAL PDZ FP-1 82*, miR122 inh -4, PvdQ inh -15 and CAL PDZ FP-2 0.
For CN(C)c1ccc(CNC(=O)CCS(=O)(=O)c2ccc3c(c2)oc(=O)n3C)cc1 the results were CAL PDZ FP-1 63*, miR122 inh -2, PvdQ inh -12 and CAL PDZ FP-2 -1.
